From ChEMBL document CHEMBL3351567, “Heterodimeric ent-kauranoids from Isodon tenuifolius” (J Nat Prod, 2014) come the findings set out here.

Bounds are passed on as bounds.

Holding throughout (assay type): functional, cell-based
The test system of one test is SMMC-7721. As to the kind of experiment: Cytotoxicity against human SMMC7721 cells after 48 hrs by MTT assay. The conditions noted are these: SMMC-7721, 48 h. In short, it runs like this:
(§1)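 Cells grown in RPMI-1640 or DMEM with 10% FBS, 37 °C, 5% CO2. Seeded at 1 × 10^5 cells/mL in 100 μL; adherent lines attached 12 h before dosing, suspension cells seeded at dosing. Compound at various concentrations in triplicate, 48 h. MTT (100 μg) added for 4 h, lysed with 20% SDS–50% DMF, OD 595 nm. IC50 by Reed–Muench method; cisplatin and paclitaxel as positive controls.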
For orientation: Tetrazolium assays rely on reduction of a dye to a coloured formazan, in cell work by metabolically active cells.

A short description of test [1]: Cytotoxicity against human HL60 cells after 48 hrs by MTT assay. Conditions: HL-60, 48 h. The essentials: as §1
Another test concerns MCF7. As to the kind of experiment: Cytotoxicity against human MCF7 cells after 48 hrs by MTT assay. The conditions noted are these: MCF7, 48 h. The essentials: as §1
The test system of a further test is A549. Briefly: Cytotoxicity against human A549 cells after 48 hrs by MTT assay. Conditions: A549, 48 h. The essentials: as §1
For a further test, the system named is SW480. Briefly: Cytotoxicity against human SW480 cells after 48 hrs by MTT assay. The conditions noted are these: SW480, 48 h. The essentials:
as §1

The term IC50 denotes the concentration needed to halve the response being measured. Take `CC(=O)O[C@H]1C[C@@H]2C[C@@]3(C4=C2CC[C@@]2(O4)C(=O)[C@]45C[C@H]2C[C@H](OC(C)=O)[C@H]4[C@]2(C)[C@@H](OC(C)=O)C[C@H](O)C(C)(C)[C@H]2C(=O)[C@@H]5OC(C)=O)[C@@H]1[C@]1(C)[C@@H](OC(C)=O)C[C@H](OC(C)=O)C(C)(C)[C@H]1C(=O)[C@@H]3O`: the IC50 in the test with SMMC-7721 was 9.9 µM; in test [1], 4.6 µM; in the test with MCF7, 4.2 µM; with A549, above 10 µM; with SW480 it was 4 µM.
For `CC(=O)O[C@H]1C[C@@H]2C[C@@]3(C(=O)[C@]24CCC2=C(O4)[C@]45C[C@H]2C[C@H](OC(C)=O)[C@H]4[C@]2(C)[C@@H](OC(C)=O)C[C@H](O)C(C)(C)[C@H]2C(=O)[C@@H]5OC(C)=O)[C@@H]1[C@]1(C)[C@@H](OC(C)=O)C[C@H](OC(C)=O)C(C)(C)[C@H]1C(=O)[C@@H]3O`, the IC50 (in the test on SMMC-7721; in test [1]; in the test on MCF7; in the test with A549; in the test on SW480) was above 10 µM each time.
Regarding `CC(=O)O[C@H]1C[C@@H]2C[C@@]3(C(=O)[C@]24CCC2=C(O4)[C@]45C[C@H]2C[C@H](OC(C)=O)[C@H]4[C@]2(C)[C@@H](OC(C)=O)C[C@H](O)C(C)(C)[C@H]2C(=O)[C@@H]5O)[C@@H]1[C@]1(C)[C@@H](OC(C)=O)C[C@H](O)C(C)(C)[C@H]1C(=O)[C@@H]3O`, the IC50 (with SMMC-7721; in test [1]; with MCF7; with A549; in the test with SW480) was above 10 µM in each case.
As to `CC(=O)O[C@H]1C[C@@H]2C[C@@]3(C(=O)[C@]24CCC2=C(O4)[C@@]45CC(=O)[C@@H]6C(C)(C)[C@@H](OC(C)=O)C[C@H](O)[C@@]6(C)[C@@H]4C(=O)C[C@@H]2C5)[C@@H]1[C@]1(C)[C@@H](OC(C)=O)C[C@H](O)C(C)(C)[C@H]1C(=O)[C@@H]3OC(C)=O`, the IC50 (in the test with SMMC-7721; in test [1]; in the test with MCF7; in the test on A549; in the test on SW480) was above 10 µM each time.
Consider `CC(=O)O[C@H]1C[C@@H]2C[C@@]3(C(=O)[C@]24CCC2=C(O4)[C@]45C[C@H]2C[C@H](OC(C)=O)[C@H]4[C@]2(C)[C@@H](OC(C)=O)C[C@H](O)C(C)(C)[C@H]2[C@@H](O)[C@@H]5O)[C@@H]1[C@]1(C)[C@@H](OC(C)=O)C[C@H](O)C(C)(C)[C@H]1[C@@H](O)[C@@H]3O`, for which the IC50 (in the test with SMMC-7721; in test [1]; in the test with MCF7; in the test with A549; in the test on SW480) was above 10 µM in each case.
`CC(=O)O[C@H]1C[C@@H]2C[C@@]3(C(=O)[C@H]2C[C@]2(CO)C(=O)[C@]45C[C@H]2C[C@H](OC(C)=O)[C@H]4[C@]2(C)[C@@H](OC(C)=O)C[C@H](O)C(C)(C)[C@H]2C(=O)[C@@H]5O)[C@@H]1[C@]1(C)[C@@H](OC(C)=O)C[C@H](O)C(C)(C)[C@H]1C(=O)[C@@H]3O`: the IC50 (in the test on SMMC-7721; in test [1]; with MCF7; with A549; in the test on SW480) was above 10 µM throughout.
Take `COC[C@@]1(C[C@@H]2C(=O)[C@]34C[C@H]2C[C@H](OC(C)=O)[C@H]3[C@]2(C)[C@@H](OC(C)=O)C[C@H](O)C(C)(C)[C@H]2C(=O)[C@@H]4O)C(=O)[C@]23C[C@H]1C[C@H](OC(C)=O)[C@H]2[C@]1(C)[C@@H](OC(C)=O)C[C@H](O)C(C)(C)[C@H]1C(=O)[C@@H]3O`: the IC50 (with SMMC-7721; in test [1]; in the test with MCF7; in the test on A549; with SW480) was above 10 µM throughout.
As for `COC[C@@]1(C[C@@H]2C(=O)[C@]34C[C@H]2C[C@H](OC(C)=O)[C@H]3[C@]2(C)[C@@H](OC(C)=O)C[C@H](O)C(C)(C)[C@H]2C(=O)[C@@H]4O)C(=O)[C@]23C[C@H]1C[C@H](OC(C)=O)[C@H]2[C@]1(C)[C@@H](OC(C)=O)C[C@H](O)C(C)(C)[C@H]1C(=O)[C@H]3O`, the half-maximal inhibitory concentration (IC50) (in the test with SMMC-7721; in test [1]; in the test on MCF7; in the test with A549; in the test with SW480) was above 10 µM each time.
Consider `COC[C@@]1(C[C@@H]2C(=O)[C@]34C[C@H]2C[C@H](OC(C)=O)[C@H]3[C@]2(C)[C@@H](OC(C)=O)C[C@H](O)C(C)(C)[C@H]2C(=O)[C@@H]4O)C(=O)[C@]23C[C@H]1C[C@H](O)[C@H]2[C@@]1(C)[C@H](C(=O)[C@@H]3O)C(C)(C)[C@@H](O)C[C@@H]1O`, for which the IC50 (in the test on SMMC-7721; in test [1]; in the test with MCF7; in the test on A549; in the test on SW480) was above 10 µM in each case.
For `COC[C@@]1(C[C@@H]2C(=O)[C@]34C[C@H]2C[C@H](OC(C)=O)[C@H]3[C@@]2(C)[C@H](C(=O)[C@@H]4O)C(C)(C)[C@@H](O)C[C@@H]2O)C(=O)[C@]23C[C@H]1C[C@H](OC(C)=O)[C@H]2[C@]1(C)[C@@H](OC(C)=O)C[C@H](O)C(C)(C)[C@H]1C(=O)[C@@H]3O`, the IC50 (with SMMC-7721; in test [1]; in the test on MCF7; in the test on A549; with SW480) was above 10 µM throughout.
As to `CC(=O)O[C@H]1C[C@@H]2C[C@@]3(C(=O)[C@]24CC[C@@]42C(=O)[C@]45C[C@H]2C[C@H](OC(C)=O)[C@H]4[C@]2(C)[C@@H](OC(C)=O)C[C@H](O)C(C)(C)[C@H]2C(=O)[C@@H]5O)[C@@H]1[C@]1(C)[C@@H](OC(C)=O)C[C@H](OC(C)=O)C(C)(C)[C@H]1C(=O)[C@@H]3OC(C)=O`, the IC50 (in the test on SMMC-7721; in test [1]; in the test on MCF7; with A549; in the test on SW480) was above 10 µM each time.
For the compound `CC(=O)O[C@H]1C[C@@H]2C[C@@]3(CC(=O)[C@@H]4C(C)(C)[C@@H](O)C[C@H](OC(C)=O)[C@@]4(C)[C@H]13)C(=O)[C@]21CC[C@@]12C(=O)[C@]13C[C@H]2C[C@H](OC(C)=O)[C@H]1[C@]1(C)[C@@H](OC(C)=O)C[C@H](O)C(C)(C)[C@H]1C(=O)[C@@H]3OC(C)=O`, the IC50 (with SMMC-7721; in test [1]; in the test with MCF7; with A549; with SW480) was above 10 µM in each case.
On to `CC(=O)O[C@H]1C(=O)[C@@]2(C)[C@H]([C@H](OC(=O)c3ccccc3)[C@]3(O)C[C@H](OC(=O)[C@H](O)[C@@H](NC(=O)c4ccccc4)c4ccccc4)C(C)=C1C3(C)C)[C@]1(OC(C)=O)CO[C@@H]1C[C@@H]2O` [PACLITAXEL], for which the IC50 (in the test on SMMC-7721; in test [1]; with MCF7; in the test on A549) was below 0.008 µM in each case.
